Tests used:
Type in all cases: functional
CCRF-CEM = experiment: Growth inhibition of human CCRF-CEM cells at 10 uM after 48 hrs by coulter counter method; conditions: read-out: GI
Procedure, shortened: (§1)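 Single high-dose NCI 60-cell-line panel screen across nine tumor subpanels. Test solutions (0.2 mL) were added in duplicate to wells holding 1.8 mL of culture at 6 × 10⁴ cells/mL. Controls got PBS and DMSO at identical dilutions. Incubation was 48 h at 37 °C in humidified 5% CO₂. Cells were diluted 10-fold in saline, Coulter-counted and dilution-corrected. Results were expressed as percent growth inhibition versus control.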

HL-60(TB) = experiment: Growth inhibition of human HL-60(TB) cells at 10 uM after 48 hrs by coulter counter method; conditions: HL-60, 48 h, read-out: GI
Procedure, shortened: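 Part of the NCI 60-cell-line single-high-dose panel. Cells were seeded at 6 × 10⁴ cells/mL with test solution in duplicate wells, alongside PBS/DMSO controls at identical dilutions. Plates were held 48 h at 37 °C in a humidified 5% CO₂ incubator. Cells were then diluted 10-fold in saline and counted by Coulter counter, with counts corrected for dilution. Results are percent growth of treated cells, reported as GI %.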

K562 = experiment: Growth inhibition of human K562 cells at 10 uM after 48 hrs by coulter counter method; conditions: K562, 48 h, read-out: GI; procedure, shortened: as §1
MOLT-4 = experiment: Growth inhibition of human MOLT4 cells at 10 uM after 48 hrs by coulter counter method; conditions: MOLT-4, 48 h, read-out: GI; procedure, shortened: as §1
SR = experiment: Growth inhibition of human SR cells at 10 uM after 48 hrs by coulter counter method; conditions: read-out: GI; procedure, shortened: as §1
A549 = experiment: Growth inhibition of human A549 cells at 10 uM after 48 hrs by coulter counter method; conditions: A549, 48 h, read-out: GI; procedure, shortened: as §1
NCI-H226 = experiment: Growth inhibition of human NCI-H226 cells at 10 uM after 48 hrs by coulter counter method; conditions: NCI-H226, 48 h, read-out: GI; procedure, shortened: as §1
NCI-H23 = experiment: Growth inhibition of human NCI-H23 cells at 10 uM after 48 hrs by coulter counter method; conditions: NCI-H23, 48 h, read-out: GI; procedure, shortened: as §1
NCI-H522 = experiment: Growth inhibition of human NCI-H522 cells at 10 uM after 48 hrs by coulter counter method; conditions: NCI-H522, 48 h, read-out: GI; procedure, shortened: as §1
COLO 205 = experiment: Growth inhibition of human COLO205 cells at 10 uM after 48 hrs by coulter counter method; conditions: COLO 205, 48 h, read-out: GI; procedure, shortened: as §1
HCT-116 = experiment: Growth inhibition of human HCT116 cells at 10 uM after 48 hrs by coulter counter method; conditions: HCT-116, 48 h, read-out: GI; procedure, shortened: as §1
KM12 = experiment: Growth inhibition of human KM12 cells at 10 uM after 48 hrs by coulter counter method; conditions: KM12, 48 h, read-out: GI; procedure, shortened: as §1
SF-268 = experiment: Growth inhibition of human SF268 cells at 10 uM after 48 hrs by coulter counter method; conditions: SF-268, 48 h, read-out: GI; procedure, shortened: as §1
SF-539 = experiment: Growth inhibition of human SF539 cells at 10 uM after 48 hrs by coulter counter method; conditions: SF-539, 48 h, read-out: GI; procedure, shortened: as §1
SNB-75 = experiment: Growth inhibition of human SNB75 cells at 10 uM after 48 hrs by coulter counter method; conditions: SNB-75, 48 h, read-out: GI; procedure, shortened: as §1
U-251 = experiment: Growth inhibition of human U251 cells at 10 uM after 48 hrs by coulter counter method; conditions: U-251, 48 h, read-out: GI; procedure, shortened: as §1
M14 = experiment: Growth inhibition of human M14 cells at 10 uM after 48 hrs by coulter counter method; conditions: M14, 48 h, read-out: GI; procedure, shortened: as §1
SK-MEL-2 = experiment: Growth inhibition of human SK-MEL-2 cells at 10 uM after 48 hrs by coulter counter method; conditions: SK-MEL-2, 48 h, read-out: GI; procedure, shortened: as §1
SK-MEL-28 = experiment: Growth inhibition of human SK-MEL-28 cells at 10 uM after 48 hrs by coulter counter method; conditions: SK-MEL-28, 48 h, read-out: GI; procedure, shortened: as §1
UACC-62 = experiment: Growth inhibition of human UACC62 cells at 10 uM after 48 hrs by coulter counter method; conditions: UACC-62, 48 h, read-out: GI; procedure, shortened: as §1
IGROV-1 = experiment: Growth inhibition of human IGROV1 cells at 10 uM after 48 hrs by coulter counter method; conditions: IGROV-1, 48 h, read-out: GI; procedure, shortened: as §1
OVCAR-4 = experiment: Growth inhibition of human OVCAR4 cells at 10 uM after 48 hrs by coulter counter method; conditions: OVCAR-4, 48 h, read-out: GI; procedure, shortened: as §1
OVCAR-8 = experiment: Growth inhibition of human OVCAR8 cells at 10 uM after 48 hrs by coulter counter method; conditions: OVCAR-8, 48 h, read-out: GI; procedure, shortened: as §1
SK-OV-3 = experiment: Growth inhibition of human SKOV3 cells at 10 uM after 48 hrs by coulter counter method; conditions: SK-OV-3, 48 h, read-out: GI; procedure, shortened: as §1
786-0 = experiment: Growth inhibition of human 786-0 cells at 10 uM after 48 hrs by coulter counter method; conditions: 786-0, 48 h, read-out: GI; procedure, shortened: as §1
CAKI-1 = experiment: Growth inhibition of human Caki1 cells at 10 uM after 48 hrs by coulter counter method; conditions: CAKI-1, 48 h, read-out: GI; procedure, shortened: as §1
SN12C = experiment: Growth inhibition of human SN12C cells at 10 uM after 48 hrs by coulter counter method; conditions: read-out: GI; procedure, shortened: as §1
UO-31 = experiment: Growth inhibition of human UO31 cells at 10 uM after 48 hrs by coulter counter method; conditions: UO-31, 48 h, read-out: GI; procedure, shortened: as §1
PC-3 = experiment: Growth inhibition of human PC3 cells at 10 uM after 48 hrs by coulter counter method; conditions: PC-3, 48 h, read-out: GI; procedure, shortened: as §1
MCF7 = experiment: Growth inhibition of human MCF7 cells at 10 uM after 48 hrs by coulter counter method; conditions: MCF7, 48 h, read-out: GI; procedure, shortened: as §1
MDA-MB-231 = experiment: Growth inhibition of human MDA-MB-231 cells at 10 uM after 48 hrs by coulter counter method; conditions: MDA-MB-231, 48 h, read-out: GI; procedure, shortened: as §1
[1] = Growth inhibition of human Hs 578T cells at 10 uM after 48 hrs by coulter counter method; conditions: read-out: GI; procedure, shortened: as §1
T47D = experiment: Growth inhibition of human T47D cells at 10 uM after 48 hrs by coulter counter method; conditions: read-out: GI; procedure, shortened: as §1
MDA-MB-468 = experiment: Growth inhibition of human MDA-MB-468 cells at 10 uM after 48 hrs by coulter counter method; conditions: MDA-MB-468, 48 h, read-out: GI; procedure, shortened: as §1
HOP-92 = experiment: Growth inhibition of human HOP92 cells at 10 uM after 48 hrs by coulter counter method; conditions: HOP-92, 48 h, read-out: GI; procedure, shortened: as §1

COc1ccc(-n2c(SC)nc3ccccc3c2=O)cc1
inhibition of growth at 10 µM (CCRF-CEM): 30%
inhibition of growth at 10 µM (HL-60(TB)): 30%
inhibition of growth at 10 µM (K562): 30.1%
inhibition of growth at 10 µM (MOLT-4): 30%
inhibition of growth at 10 µM (SR): 30%
inhibition of growth at 10 µM (A549): 30%
inhibition of growth at 10 µM (NCI-H226): 30%
inhibition of growth at 10 µM (NCI-H23): 30%
inhibition of growth at 10 µM (NCI-H522): 30%
inhibition of growth at 10 µM (COLO 205): 30%
inhibition of growth at 10 µM (HCT-116): 30%
inhibition of growth at 10 µM (KM12): 30%
inhibition of growth at 10 µM (SF-268): 30%
inhibition of growth at 10 µM (SF-539): 30%
inhibition of growth at 10 µM (SNB-75): 30%
inhibition of growth at 10 µM (U-251): 30%
inhibition of growth at 10 µM (M14): 30%
inhibition of growth at 10 µM (SK-MEL-2): 30%
inhibition of growth at 10 µM (SK-MEL-28): 30%
inhibition of growth at 10 µM (UACC-62): 30%
inhibition of growth at 10 µM (IGROV-1): 30%
inhibition of growth at 10 µM (OVCAR-4): 30%
inhibition of growth at 10 µM (OVCAR-8): 30%
inhibition of growth at 10 µM (SK-OV-3): 30%
inhibition of growth at 10 µM (786-0): 30%
inhibition of growth at 10 µM (CAKI-1): 30%
inhibition of growth at 10 µM (SN12C): 30%
inhibition of growth at 10 µM (UO-31): 30%
inhibition of growth at 10 µM (PC-3): 30%
inhibition of growth at 10 µM (MCF7): 30%
inhibition of growth at 10 µM (MDA-MB-231): 30%
inhibition of growth at 10 µM [1]: 30%
inhibition of growth at 10 µM (T47D): 30%
inhibition of growth at 10 µM (MDA-MB-468): 30%

COc1ccc(C(=O)CSc2nc3ccccc3c(=O)n2-c2ccc(OC)cc2)cc1
inhibition of growth at 10 µM (CCRF-CEM): 70.3%
inhibition of growth at 10 µM (HL-60(TB)): 43%
inhibition of growth at 10 µM (MOLT-4): 49.4%
inhibition of growth at 10 µM (SR): 34.9%
inhibition of growth at 10 µM (A549): 30.8%
inhibition of growth at 10 µM (HOP-92): 30%
inhibition of growth at 10 µM (NCI-H226): 30%
inhibition of growth at 10 µM (NCI-H23): 30%
inhibition of growth at 10 µM (NCI-H522): < 30%
inhibition of growth at 10 µM (COLO 205): 30%
inhibition of growth at 10 µM (HCT-116): 30%
inhibition of growth at 10 µM (KM12): 30%
inhibition of growth at 10 µM (SF-268): 30%
inhibition of growth at 10 µM (SF-539): 30%
inhibition of growth at 10 µM (SNB-75): 30%
inhibition of growth at 10 µM (U-251): 30%
inhibition of growth at 10 µM (M14): 30%
inhibition of growth at 10 µM (SK-MEL-2): 30%
inhibition of growth at 10 µM (SK-MEL-28): 30%
inhibition of growth at 10 µM (UACC-62): 30%
inhibition of growth at 10 µM (IGROV-1): 30%
inhibition of growth at 10 µM (OVCAR-4): 30%
inhibition of growth at 10 µM (OVCAR-8): 30%
inhibition of growth at 10 µM (SK-OV-3): 30%
inhibition of growth at 10 µM (786-0): 30%
inhibition of growth at 10 µM (SN12C): 30%
inhibition of growth at 10 µM (UO-31): 30.3%
inhibition of growth at 10 µM (PC-3): 30%
inhibition of growth at 10 µM (MCF7): 30%
inhibition of growth at 10 µM (MDA-MB-231): 30%
inhibition of growth at 10 µM [1]: 30%
inhibition of growth at 10 µM (T47D): 30%
inhibition of growth at 10 µM (MDA-MB-468): 30.8%

CCn1c(SC)nc2ccccc2c1=O
inhibition of growth at 10 µM (CCRF-CEM): 49.5%
inhibition of growth at 10 µM (HL-60(TB)): 34.8%
inhibition of growth at 10 µM (K562): 30%
inhibition of growth at 10 µM (MOLT-4): 30%
inhibition of growth at 10 µM (SR): 30%
inhibition of growth at 10 µM (A549): 30%
inhibition of growth at 10 µM (HOP-92): 60.8%
inhibition of growth at 10 µM (NCI-H226): 30%
inhibition of growth at 10 µM (NCI-H23): 30%
inhibition of growth at 10 µM (NCI-H522): 30%
inhibition of growth at 10 µM (COLO 205): 30%
inhibition of growth at 10 µM (HCT-116): 30%
inhibition of growth at 10 µM (KM12): 30%
inhibition of growth at 10 µM (SF-268): 30%
inhibition of growth at 10 µM (SF-539): 30%
inhibition of growth at 10 µM (SNB-75): 30%
inhibition of growth at 10 µM (U-251): 30%
inhibition of growth at 10 µM (M14): 30%
inhibition of growth at 10 µM (SK-MEL-2): 30%
inhibition of growth at 10 µM (SK-MEL-28): 30%
inhibition of growth at 10 µM (UACC-62): 30%
inhibition of growth at 10 µM (IGROV-1): 30%
inhibition of growth at 10 µM (OVCAR-4): 30%
inhibition of growth at 10 µM (OVCAR-8): 30%
inhibition of growth at 10 µM (SK-OV-3): 30%
inhibition of growth at 10 µM (786-0): 30%
inhibition of growth at 10 µM (CAKI-1): 42.9%
inhibition of growth at 10 µM (SN12C): 30%
inhibition of growth at 10 µM (UO-31): 30%
inhibition of growth at 10 µM (PC-3): 30%
inhibition of growth at 10 µM (MCF7): 30%
inhibition of growth at 10 µM (MDA-MB-231): 30%
inhibition of growth at 10 µM [1]: 30%
inhibition of growth at 10 µM (T47D): 30%
inhibition of growth at 10 µM (MDA-MB-468): 30%

From ChEMBL document CHEMBL1629431, “Synthesis and antitumor activity of some 2, 3-disubstituted quinazolin-4(3H)-ones and 4, 6- disubstituted- 1, 2, 3, 4-tetrahydroquinazolin-2H-ones” (2010)
